# Active and inactive are the calls of the source. The calls are words filed in the database; no cut-off is given here.
# Legend:
# Brain [1] = assay: Tmax in brain of Swiss albino mouse at 30 mg/kg, po; assay type: ADME, organism-based; parameters: dose 30 mg/kg, route oral; conditions: in vivo
# How it was run: (§1)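 Male Swiss Albino mice received a single 30 mg/kg oral gavage dose. Compound levels were measured in plasma and brain over time, and PK parameters were derived from the concentration–time data.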
# [2] = target: Survival motor neuron protein (Homo sapiens) (UniProt Q16637); assay: Activation of SMN in human fibroblast cells obtained from type 1 SMA patients assessed as protein punctuate bodies per 100 nuclei at 37 to 1000 nM relative to control; assay type: cell-based
# Chain of Survival motor neuron protein (Homo sapiens) (Q16637 whole entry): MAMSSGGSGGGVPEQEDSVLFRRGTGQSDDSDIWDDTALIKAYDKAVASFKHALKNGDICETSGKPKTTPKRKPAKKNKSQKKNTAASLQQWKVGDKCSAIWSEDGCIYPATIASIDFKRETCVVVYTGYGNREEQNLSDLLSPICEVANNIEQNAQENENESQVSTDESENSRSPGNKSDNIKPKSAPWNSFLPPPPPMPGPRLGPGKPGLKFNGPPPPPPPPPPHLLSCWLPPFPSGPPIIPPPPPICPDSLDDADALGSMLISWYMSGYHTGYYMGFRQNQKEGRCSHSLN
# Brain [3] = assay: Drug level in Swiss albino mouse brain at 30 mg/kg, po after 0.5 hr; assay type: ADME, organism-based; parameters: dose 30 mg/kg, route oral; conditions: in vivo; how it was run: as §1
# Caco-2 [4] = assay: Apparent permeability from apical side to basolateral side of human Caco2 cells at 10 uM; assay type: ADME, cell-based; conditions: caco-2, 10 µM
# Plasma [5] = assay: Free plasma concentration in Swiss albino mouse at 30 mg/kg, po after 12 hrs; assay type: ADME, organism-based; parameters: dose 30 mg/kg, route oral; conditions: in vivo
# Plasma [6] = assay: Free plasma concentration in Swiss albino mouse at 30 mg/kg, po after 0.25 hr; assay type: ADME, organism-based; parameters: dose 30 mg/kg, route oral; conditions: in vivo
# Caco-2 [7] = assay: Apparent permeability from basolateral side to apical side of human Caco2 cells at 10 uM; assay type: ADME, cell-based; conditions: caco-2, 10 µM
# Plasma [8] = assay: Cmax in plasma of Swiss albino mouse at 30 mg/kg, po; assay type: ADME, organism-based; parameters: dose 30 mg/kg, route oral; conditions: in vivo; how it was run: as §1
# Plasma [9] = assay: AUClast in plasma of Swiss albino mouse at 30 mg/kg, po; assay type: ADME, organism-based; parameters: time 0 - last, dose 30 mg/kg, route oral; conditions: in vivo; how it was run: as §1
# Plasma [10] = assay: Free plasma concentration in Swiss albino mouse at 30 mg/kg, po after 24 hrs; assay type: ADME, organism-based; parameters: dose 30 mg/kg, route oral; conditions: in vivo
# [11] = Plasma concentration in Swiss albino mouse at 30 mg/kg, po after 0.083 hrs; assay type: ADME, organism-based; parameters: dose 30 mg/kg, route oral
# [12] = Plasma concentration in Swiss albino mouse at 30 mg/kg, po after 0.5 hrs; assay type: ADME, organism-based; parameters: dose 30 mg/kg, route oral; how it was run: as §1
# [13] = target: T1, Luciferin 4-monooxygenase (Luciola lateralis, UniProt Q01158); assay: Inhibition of fire fly luciferase; parameters: species or system Aquatica lateralis; conditions: read-out: IC50
# T1 sequence (Q01158 whole entry): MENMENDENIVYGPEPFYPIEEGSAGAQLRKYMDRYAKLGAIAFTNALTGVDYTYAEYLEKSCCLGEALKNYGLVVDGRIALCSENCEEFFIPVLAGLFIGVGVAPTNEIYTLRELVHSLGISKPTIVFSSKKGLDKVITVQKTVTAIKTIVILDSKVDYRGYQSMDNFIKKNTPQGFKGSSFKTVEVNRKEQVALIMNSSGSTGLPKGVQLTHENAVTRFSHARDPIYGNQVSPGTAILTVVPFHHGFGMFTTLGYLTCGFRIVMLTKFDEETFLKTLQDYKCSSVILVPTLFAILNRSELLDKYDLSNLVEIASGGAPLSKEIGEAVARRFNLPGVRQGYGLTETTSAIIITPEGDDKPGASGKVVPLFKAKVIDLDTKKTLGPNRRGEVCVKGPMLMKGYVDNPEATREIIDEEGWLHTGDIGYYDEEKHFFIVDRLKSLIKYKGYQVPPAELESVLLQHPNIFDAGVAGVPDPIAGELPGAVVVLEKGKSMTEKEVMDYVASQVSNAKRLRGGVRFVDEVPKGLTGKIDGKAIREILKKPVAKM
# Plasma [14] = assay: Free plasma concentration in Swiss albino mouse at 30 mg/kg, po after 8 hrs; assay type: ADME, organism-based; parameters: dose 30 mg/kg, route oral; conditions: in vivo
# Brain [15] = assay: AUClast in brain of Swiss albino mouse at 30 mg/kg, po; assay type: ADME, organism-based; parameters: time 0 - last, dose 30 mg/kg, route oral; conditions: in vivo; how it was run: as §1
# Plasma [16] = assay: Free plasma concentration in Swiss albino mouse at 30 mg/kg, po after 4 hrs; assay type: ADME, organism-based; parameters: dose 30 mg/kg, route oral; conditions: in vivo
# Plasma [17] = assay: Free plasma concentration in Swiss albino mouse at 30 mg/kg, po after 0.083 hr; assay type: ADME, organism-based; parameters: dose 30 mg/kg, route oral; conditions: in vivo
# Brain [18] = assay: Drug level in Swiss albino mouse brain at 30 mg/kg, po after 0.083 hr; assay type: ADME, organism-based; parameters: dose 30 mg/kg, route oral; conditions: in vivo
# Brain [19] = assay: Half-life in brain of Swiss albino mouse at 30 mg/kg, po; assay type: ADME, organism-based; parameters: dose 30 mg/kg, route oral; conditions: in vivo; how it was run: as §1
# Plasma [20] = assay: Free plasma concentration in Swiss albino mouse at 30 mg/kg, po after 2 hrs; assay type: ADME, organism-based; parameters: dose 30 mg/kg, route oral; conditions: in vivo
# Brain [21] = assay: Drug level in Swiss albino mouse brain at 30 mg/kg, po after 24 hrs; assay type: ADME, organism-based; parameters: dose 30 mg/kg, route oral; conditions: in vivo; how it was run: as §1
# [22] = Plasma concentration in Swiss albino mouse at 30 mg/kg, po after 12 hrs; assay type: ADME, organism-based; parameters: dose 30 mg/kg, route oral; how it was run: as §1
# Brain [23] = assay: Drug level in Swiss albino mouse brain at 30 mg/kg, po after 4 hrs; assay type: ADME, organism-based; parameters: dose 30 mg/kg, route oral; conditions: in vivo; how it was run: as §1
# [24] = Plasma concentration in Swiss albino mouse at 30 mg/kg, po after 2 hrs; assay type: ADME, organism-based; parameters: dose 30 mg/kg, route oral; how it was run: as §1
# [25] = target: Survival motor neuron protein (Homo sapiens) (UniProt Q16637); assay: Activation of SMN expressed in HEK293 cells assessed as concentration required to reach 50% of maximum luciferase signal by SMN2-promotor driven luciferase reporter gene assay; assay type: cell-based
# How it was run: (§2)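 HEK-293 cells stably carrying the SMN2 reporter construct, kept in DMEM with 10% FCS, glutamax, pyruvate, pen/strep and 200 µg/mL hygromycin, and assayed without hygromycin. 2,000 cells/well were plated and adhered overnight at 37 °C, 5% CO2. Compounds were added as a 7-point titration, 50 µM to 25 nM final, in 0.46% DMSO, for 30–36 h. OneGlo luminescence was normalized to 4.5 mM sodium butyrate (100%) and DMSO (0%).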
# Brain [26] = assay: Drug level in Swiss albino mouse brain at 30 mg/kg, po after 12 hrs; assay type: ADME, organism-based; parameters: dose 30 mg/kg, route oral; conditions: in vivo; how it was run: as §1
# [27] = target: Survival motor neuron protein (Homo sapiens) (UniProt Q16637); assay: Activation of SMN expressed in HEK293 cells assessed as rate of induction by SMN2-promotor driven luciferase reporter gene assay relative to basal level; assay type: cell-based; parameters: concentration or dose not given beside the values; how it was run: as §2
# Plasma [28] = assay: Half-life in plasma of Swiss albino mouse at 30 mg/kg, po; assay type: ADME, organism-based; parameters: dose 30 mg/kg, route oral; conditions: in vivo; how it was run: as §1
# Brain [29] = assay: Drug level in Swiss albino mouse brain at 30 mg/kg, po after 2 hrs; assay type: ADME, organism-based; parameters: dose 30 mg/kg, route oral; conditions: in vivo; how it was run: as §1
# Plasma [30] = assay: Free plasma concentration in Swiss albino mouse at 30 mg/kg, po after 0.5 hr; assay type: ADME, organism-based; parameters: dose 30 mg/kg, route oral; conditions: in vivo
# [31] = Plasma concentration in Swiss albino mouse at 30 mg/kg, po after 24 hrs; assay type: ADME, organism-based; parameters: dose 30 mg/kg, route oral; how it was run: as §1
# Plasma [32] = assay: Free plasma concentration in Swiss albino mouse at 30 mg/kg, po after 1 hr; assay type: ADME, organism-based; parameters: dose 30 mg/kg, route oral; conditions: in vivo
# Brain [33] = assay: Cmax in brain of Swiss albino mouse at 30 mg/kg, po; assay type: ADME, organism-based; parameters: dose 30 mg/kg, route oral; conditions: in vivo; how it was run: as §1
# [34] = Plasma concentration in Swiss albino mouse at 30 mg/kg, po after 1 hr; assay type: ADME, organism-based; parameters: dose 30 mg/kg, route oral; how it was run: as §1
# Brain [35] = assay: Drug level in Swiss albino mouse brain at 30 mg/kg, po after 0.25 hr; assay type: ADME, organism-based; parameters: dose 30 mg/kg, route oral; conditions: in vivo; how it was run: as §1
# [36] = Plasma concentration in Swiss albino mouse at 30 mg/kg, po after 0.25 hrs; assay type: ADME, organism-based; parameters: dose 30 mg/kg, route oral; how it was run: as §1
# Plasma [37] = assay: AUC (infinity) in plasma of Swiss albino mouse at 30 mg/kg, po; assay type: ADME, organism-based; parameters: dose 30 mg/kg, route oral, time infinity; conditions: in vivo; how it was run: as §1
# Brain [38] = assay: Drug level in Swiss albino mouse brain at 30 mg/kg, po after 1 hr; assay type: ADME, organism-based; parameters: dose 30 mg/kg, route oral; conditions: in vivo; how it was run: as §1
# Plasma [39] = assay: Tmax in plasma of Swiss albino mouse at 30 mg/kg, po; assay type: ADME, organism-based; parameters: dose 30 mg/kg, route oral; conditions: in vivo; how it was run: as §1
# Brain [40] = assay: AUC (infinity) in brain of Swiss albino mouse at 30 mg/kg, po; assay type: ADME, organism-based; parameters: time infinity, dose 30 mg/kg, route oral; conditions: in vivo; how it was run: as §1
# [41] = Ratio of AUC in brain to AUC in plasma in Swiss albino mouse at 30 mg/kg, po; assay type: ADME, organism-based; parameters: dose 30 mg/kg, route oral; conditions: brain and plasma
# How it was run: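 Single oral gavage dose of 30 mg/kg given to male Swiss Albino mice; compound concentrations measured in both plasma and brain, from which brain and plasma exposure parameters were derived; animals observed for behavioural disturbance throughout the study.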
# [42] = Plasma concentration in Swiss albino mouse at 30 mg/kg, po after 8 hrs; assay type: ADME, organism-based; parameters: dose 30 mg/kg, route oral; how it was run: as §1
# Liver = assay: Half-life in mouse liver microsome at 1 uM; assay type: ADME; conditions: microsomes
# [43] = Plasma concentration in Swiss albino mouse at 30 mg/kg, po after 4 hrs; assay type: ADME, organism-based; parameters: dose 30 mg/kg, route oral; how it was run: as §1
# [44] = Plasma protein binding in Swiss albino mouse at 30 mg/kg, po; assay type: ADME, organism-based; parameters: dose 30 mg/kg, route oral; conditions: read-out: PPB (converted)
# Brain [45] = assay: Drug level in Swiss albino mouse brain at 30 mg/kg, po after 8 hrs; assay type: ADME, organism-based; parameters: dose 30 mg/kg, route oral; conditions: in vivo; how it was run: as §1
# [46] = target: Survival motor neuron protein (Homo sapiens) (UniProt Q16637); assay: Activation of SMN in human fibroblast cells obtained from type 1 SMA patients assessed as protein punctuate bodies per 100 nuclei at 37 to 3000 nM; assay type: cell-based
# How it was run: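 Type I SMA patient fibroblasts (3813 line) were treated with 37–3000 nM compound for 3 days. Gems were then counted per 100 nuclei.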
structure (smiles),measurement,setting,value
O=C(O)C1CCN(c2ncc(-c3ccc4c(c3)OCCCO4)s2)CC1,Tmax,Brain [1],15 min
same,Activity,[2],80%
same,Drug uptake,Brain [3],1.14 µmol/kg
same,Papp,Caco-2 [4],33.8 ×10⁻⁶ cm/s
same,Cp(f),Plasma [5],0.23 µM
same,Cp(f),Plasma [6],2.13 µM
same,Papp,Caco-2 [7],44.1 ×10⁻⁶ cm/s
same,Cmax,Plasma [8],44.4 µM
same,AUClast,Plasma [9],77768 ng·h/mL
same,Cp(f),Plasma [10],0.22 µM
same,concentration at 0.083 h,[11],44.4 µM
same,concentration at 0.5 h,[12],41.1 µM
same,IC50,[13],5 nM
same,Cp(f),Plasma [14],0.64 µM
same,AUClast,Brain [15],2167 ng·h/mL
same,Cp(f),Plasma [16],0.55 µM
same,Cp(f),Plasma [17],2.26 µM
same,Drug uptake,Brain [18],0.48 µmol/kg
same,t1/2,Brain [19],821.4 min
same,Cp(f),Plasma [20],0.85 µM
same,Drug uptake,Brain [21],0.13 µmol/kg
same,concentration at 12 h,[22],4.57 µM
same,Drug uptake,Brain [23],0.36 µmol/kg
same,concentration at 2 h,[24],16.6 µM
same,Activity,[25],0.012 µM
same,Drug uptake,Brain [26],0.13 µmol/kg
same,Activity,[27],325%
same,t1/2,Plasma [28],670.8 min
same,Drug uptake,Brain [29],0.43 µmol/kg
same,Cp(f),Plasma [30],2.1 µM
same,concentration at 24 h,[31],4.36 µM
same,Cp(f),Plasma [32],1.07 µM
same,Cmax,Brain [33],1.23 µmol/kg
same,concentration at 1 h,[34],21 µM
same,Drug uptake,Brain [35],1.23 µmol/kg
same,concentration at 0.25 h,[36],41.7 µM
same,AUC,Plasma [37],103094 ng·h/mL
same,Drug uptake,Brain [38],0.59 µmol/kg
same,Tmax,Plasma [39],4.98 min
same,AUC,Brain [40],3115 ng·h/mL
same,Kp,[41],0.028
same,concentration at 8 h,[42],12.6 µM
same,t1/2,Liver,> 60 min
same,concentration at 4 h,[43],10.8 µM
same,fraction unbound,[44],0.051
same,Drug uptake,Brain [45],0.32 µmol/kg
NC(=O)C1CCN(c2ncc(-c3ccc4c(c3)OCCCO4)s2)CC1,Papp,Caco-2 [4],13.1 ×10⁻⁶ cm/s
same,Activity,[46],inactive
same,Papp,Caco-2 [7],9.9 ×10⁻⁶ cm/s
same,IC50,[13],3200 nM
same,Activity,[25],0.038 µM
same,Activity,[27],370%
same,t1/2,Liver,30 min
